Screening results from PubChem BioAssay.
In the library only some 1.8% were active in any assay of this set; here they are far more common.
NR1D1 modulator = modulates human Rev-erb alpha binding to DNA | activity, % at 10 µM | 370,000 compounds, 0.79% hits | Rev-erbα–FITC-DNA binding, fluorescence polarization, 90 min | AID 1259318;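 active = activity above about 14%, limit read from the data; passing the limit was not always enough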;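 note: 0% = DMSO wells with 35 nM protein and 100% = DMSO wells with 750 nM protein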
Target sequence (P20393 whole entry, looked up): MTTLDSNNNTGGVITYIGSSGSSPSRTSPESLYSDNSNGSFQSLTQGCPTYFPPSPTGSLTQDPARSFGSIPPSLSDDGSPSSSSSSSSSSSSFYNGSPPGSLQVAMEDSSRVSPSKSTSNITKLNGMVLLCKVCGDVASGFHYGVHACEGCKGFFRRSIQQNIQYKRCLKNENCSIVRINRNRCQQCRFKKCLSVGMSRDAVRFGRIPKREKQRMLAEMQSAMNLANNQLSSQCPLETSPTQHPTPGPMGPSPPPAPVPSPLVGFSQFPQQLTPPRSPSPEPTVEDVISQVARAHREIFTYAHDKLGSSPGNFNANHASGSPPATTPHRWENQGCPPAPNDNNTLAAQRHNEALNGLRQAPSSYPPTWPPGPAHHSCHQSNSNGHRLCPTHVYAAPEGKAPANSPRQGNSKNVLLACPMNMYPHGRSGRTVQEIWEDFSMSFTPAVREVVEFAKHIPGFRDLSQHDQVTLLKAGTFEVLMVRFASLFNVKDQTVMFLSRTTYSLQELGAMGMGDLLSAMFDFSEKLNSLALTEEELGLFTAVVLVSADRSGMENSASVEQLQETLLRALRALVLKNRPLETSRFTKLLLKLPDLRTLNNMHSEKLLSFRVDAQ
Rin1 Abl inh = blocks binding of human Rin1 to Abl; P00519+Q13671; TR-FRET Rin1/Abl binding, biochemical; inhibition, % at 7.35 µM; 360,000 compounds, 0.4% hits; in the data active = inhibition above about 5%, passing the limit was not always enough
TbMetRS inhib = blocks T. brucei methionyl-tRNA synthetase activity. inhibition, % at 11.9 µM. purified T. brucei MetRS, ATP depletion, Kinase-Glo luminescence. 360,000 compounds, 0.4% hits. AID 624268;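 active = inhibition above a per-plate cutoff of the control wells' mean inhibition plus 3 SD, cut at about 5.5% in these data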;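 note: 0% = DMSO wells median and 100% = median of wells with control inhibitor compound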
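Material: T. brucei methionyl-tRNA synthetase, purified; reagent: substrates ATP, L-methionine and bulk Escherichia coli tRNA; dosing: 11.9 µM single point; timing: 15 min plus 2 h at 25 °C; detection: luminescence of leftover ATP; evaluation: % inhibition; control set: DMSO-only wells as low control; replicates: singlicate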
PG9 binder = binds the HIV-1 gp120 antibody PG9; TR-FRET gp120-PG9 antibody binding; inhibition, % at 6.7 µM; 360,000 compounds, 0.43% hits; in the data active = inhibition above about 8.5%
Rin1-Abl confirm = confirmation of inhibitors of human Rin1-Abl interaction | inhibition, % at 7.35 µM | AID 602124 | shares compounds with Rin1 Abl inh | 1,300 compounds, 49% hits | TR-FRET Rin1-Abl binding, purified proteins
GFP quencher = GFP fluorescence interference artifact; shares compounds with Rin1 Abl inh; inhibitors/quenchers counterscreen; inhibition, % at 6.75 µM; 1,300 compounds, 8.5% hits;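 note: ABL1-eGFP fusion protein alone without its partner RIN1-SBP; 0% = protein with vehicle and 100% = wells lacking protein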
GFP quench DR = GFP fluorescence interference dose response; shares compounds with Rin1 Abl inh; GFP fluorescence interference/quenching counterscreen; IC50, µM; 230 tested, under 10 active; AID 602182; call rule not given here;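 note: ABL1-eGFP fusion protein alone without its RIN1 binding partner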
Active calls of the source: *. Cut-off read from the data, not from the text of the source, unless noted: active = inhibition above about 6.5%; inactive = the rest.

What do the screens show for `CC1CC1C(=O)OCC(=O)NCc1ccccc1` (configuration not stated)?
NR1D1 modulator: -4; Rin1 Abl inh: 3; TbMetRS inhib: -1; PG9 binder: 1

Results for O=C(c1cccs1)N1CCCC(c2nc3c(nnn3Cc3ccccc3Cl)c(=O)[nH]2)C1 (configuration not stated) ?
NR1D1 modulator: -3; Rin1 Abl inh: 3; TbMetRS inhib: 0; PG9 binder: -1

Results for c1ccc(N/N=C(\Cc2ncc[nH]2)c2ccccc2)cc1 ?
NR1D1 modulator: -1; Rin1 Abl inh: 3; TbMetRS inhib: 0; PG9 binder: -2

What do the screens show for `O=C1Nc2cccnc2N(C(=O)CCl)c2ccccc21`?
NR1D1 modulator: -1; Rin1 Abl inh: 43*; TbMetRS inhib: 1; PG9 binder: 2; Rin1-Abl confirm: -1; GFP quencher: 0

How did Cn1ccsc1=NC(=O)c1ccccc1F do in these assays?
NR1D1 modulator: -1; Rin1 Abl inh: 2; TbMetRS inhib: 0; PG9 binder: 1

Results for Cc1ccc(OCCNC(=O)Cn2cnc3c(=O)n(C)c(=O)n(C)c32)cc1C ?
NR1D1 modulator: -1; Rin1 Abl inh: 10*; TbMetRS inhib: 0; PG9 binder: 0; Rin1-Abl confirm: 0; GFP quencher: -3

How did CN1OC[C@@H]2CN(C(=O)CCc3ccccc3)[C@H](c3ccccc3Br)C[C@@H]21 do in these assays?
NR1D1 modulator: 5; Rin1 Abl inh: 14*; TbMetRS inhib: -1; PG9 binder: -3; Rin1-Abl confirm: 12*; GFP quencher: 0

What do the screens show for `COc1ccccc1CN1CCC(CNS(=O)(=O)c2cc(-c3cc(C)no3)ccc2OC)CC1`?
NR1D1 modulator: -2; Rin1 Abl inh: 12*; TbMetRS inhib: -1; PG9 binder: 1; Rin1-Abl confirm: 1; GFP quencher: 0

What do the screens show for `CC(C)CC(CCOCCO)NC(=O)OCc1ccccc1[N+](=O)[O-]` (configuration not stated)?
NR1D1 modulator: 1

How did O=C(c1ccco1)N1CCN(Cc2cc(=O)c(OCc3ccccc3Cl)co2)CC1 do in these assays?
NR1D1 modulator: 2; Rin1 Abl inh: 14*; TbMetRS inhib: 0; PG9 binder: 0; Rin1-Abl confirm: 10*; GFP quencher: 1

How did O=C(NCC1CCCCC1)c1ccc2nc([C@H]3C[C@H](O)[C@@H](CO)O3)[nH]c2c1 do in these assays?
NR1D1 modulator: 4; Rin1 Abl inh: 4; TbMetRS inhib: 0; PG9 binder: -2

Results for CC(=O)C[C@@H](O)CC(=O)[C@@H]1OC(=O)CCCCC/C=C/Cc2ccccc21 ?
NR1D1 modulator: -1; Rin1 Abl inh: 3; TbMetRS inhib: 0; PG9 binder: 2

Results for CCC[C@H]1[C@@H](NC(=O)C(c2ccccc2)c2ccccc2)CC[C@@]23CCCN2C(=O)CCC[C@@H]13 ?
NR1D1 modulator: -4

How did COc1ccc2c3c(cccc13)C(=O)CC2 do in these assays?
NR1D1 modulator: 2; Rin1 Abl inh: 12*; TbMetRS inhib: 0; PG9 binder: -1; Rin1-Abl confirm: -3; GFP quencher: -12

Results for CCCCc1nnc(NC(=O)c2ccc(OCc3c(C)noc3C)cc2)s1 ?
NR1D1 modulator: 2; Rin1 Abl inh: 17*; TbMetRS inhib: -1; PG9 binder: 1; Rin1-Abl confirm: 28*; GFP quencher: 0; GFP quench DR: >68

What do the screens show for `CCc1nnc(N/N=C/c2ccc(O)c(OC)c2)n1N`?
NR1D1 modulator: -4; Rin1 Abl inh: 0; TbMetRS inhib: 0; PG9 binder: -5
